Measurements from ChEMBL document CHEMBL1148199, “Synthesis, conformational analysis, and cytotoxicity of new analogues of the natural cyclodepsipeptide jaspamide” (J Nat Prod, 2004).
Converted amounts (≈) assume the structure as drawn. The source made the active and inactive calls. The calls are words filed in the database; no cut-off is given here.

Columns and labels:
A10 [1] = assay: Effect on cell morphology in rat A10 cells assessed as actin aggregation at 23 nM by immunofluorescence assay; assay type: functional, cell-based
In short: (§1)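 A-10 rat aortic smooth muscle cells were grown to near-confluency on glass coverslips and treated for 24 h. Microfilaments were stained with monoclonal anti-β-actin followed by fluorescein-conjugated anti-mouse IgG. Actin aggregation was scored by immunofluorescence microscopy. Microtubules were stained in parallel samples with anti-β-tubulin and the same secondary antibody.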

A10 [2] = assay: Effect on cell morphology in rat A10 cells assessed as actin aggregation at 0.85 nM by immunofluorescence assay; assay type: functional, cell-based; in short: as §1
MCF7 = assay: Antiproliferative activity against human MCF7 cells after 48 hrs by SRB assay; conditions: MCF7, 48 h
A10 [3] = assay: Effect on cell morphology in rat A10 cells assessed as microfilaments depolymerization by immunofluorescence assay; assay type: functional, cell-based
In short: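 A-10 rat smooth muscle cells grown to near-confluency on glass coverslips and exposed to compounds at micromolar amounts for 24 h. Jaspamide served as positive control. Microfilaments stained with monoclonal anti-β-actin, then fluorescein-conjugated anti-mouse IgG. Read-out: actin aggregation and cellular aberrations such as binucleated cells.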

A10 [4] = assay: Antiproliferative activity against rat A10 cells after 48 hrs by SRB assay; assay type: cell-based; conditions: A10, 48 h
In short: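 A-10 rat aortic smooth muscle cells kept in α-MEM with 10% FBS and 50 μg/mL gentamycin at 37 °C, 5% CO2. Seeded at ~15% confluency, 24 h recovery, then triplicate 48 h exposure to a concentration series. SRB binding read against control cultures. IC50 is the concentration causing 50% inhibition of proliferation.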

[5] = Antiproliferative activity against multidrug-resistant human NCI/ADR cells expressing p-glycoprotein after 48 hrs by SRB assay; assay type: functional, cell-based; conditions: NCI/ADR-RES
In short: (§2)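 Human cell lines (T24 bladder carcinoma, MCF-7, NCI/ADR) kept in RPMI-1640 with 10% FBS and 50 μg/mL gentamycin at 37 °C, 5% CO2. Plated at ~15% confluency and left 24 h to attach. Treated in triplicate with varying concentrations for 48 h. Survival measured by sulforhodamine B binding as % of control cultures. IC50 is the concentration giving 50% inhibition of proliferation.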

A10 [6] = assay: Effect on cell morphology in rat A10 cells assessed microtubule depolymerization by immunofluorescence assay; assay type: functional, cell-based
In short: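 Near-confluent A-10 cells on glass coverslips treated with compounds at micromolar amounts for 24 h. Microtubules immunostained with monoclonal anti-β-tubulin followed by fluorescein-conjugated anti-mouse IgG and examined for changes in the microtubule network.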

T-24 = assay: Antiproliferative activity against human T24 cells after 48 hrs by SRB assay; assay type: functional, cell-based; conditions: T-24, 48 h; in short: as §2

Row | IC50 (MCF7) [µg/mL] | Structure (SMILES) | Activity (A10 [1]) | Activity (A10 [2]) | Activity (A10 [3]) | IC50 (A10 [4]) [µg/mL] | IC50 [5] [µg/mL] | Activity (A10 [6]) | IC50 (T-24) [µg/mL]
1 | – | C/C1=C\[C@H](C)C[C@H](C)OC(=O)C[C@H](c2ccc(O)cc2)NC(=O)[C@@H](Cc2c(Br)[nH]c3ccccc23)N(C)C(=O)[C@H](C)NC(=O)[C@@H](C)C1 | Active | Active | – | – | – | – | –
2 | 3 (≈ 5.7 µM) | CC(C)[C@@H]1NC(=O)[C@@H](Cc2c[nH]c3ccccc23)NC(=O)[C@H](C)NC(=O)CCNC(=O)CCCCNC1=O | – | – | inactive | 4.3 (≈ 8.17 µM) | 24 (≈ 45.6 µM) | inactive | 19 (≈ 36.1 µM)
3 | > 100 | CC(C)[C@@H]1NC(=O)[C@@H](Cc2c[nH]c3ccccc23)NC(=O)[C@H](C)NC(=O)CCCCCCCNC1=O | – | – | inactive | > 100 | > 100 | inactive | > 100
4 | 1.8 (≈ 3.83 µM) | CC(C)[C@@H]1NC(=O)[C@@H](Cc2c[nH]c3ccccc23)NC(=O)[C@H](C)NC(=O)CCCCCNC1=O | – | – | inactive | 2 (≈ 4.26 µM) | 12.5 (≈ 26.6 µM) | inactive | 10.3 (≈ 21.9 µM)
